Key:
[1] = tested on: Liver; assay: Stability in mouse liver microsomes at 1 uM after 3 to 30 mins by LC-MS/MS analysis; type: ADME
In short: (§1)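 Liver microsomes at 0.5 mg/mL (human or mouse) in 100 mM potassium phosphate, pH 7.4, with 1 μM compound, prewarmed 10 min at 37 °C. Reaction started with NADPH (10 mM) and stopped at 0, 3, 6, 9, 15 and 30 min with ice-cold methanol holding tolbutamide internal standard. Centrifuged 10 min at 4 °C; supernatant analysed by LC-MS/MS.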

[2] = tested on: Liver microsome; assay: Stability in human liver microsomes at 1 uM after 3 to 30 mins by LC-MS/MS analysis; type: ADME; in short: as §1

**Q.** What does the source list for `O=C(NO)c1ccc2c(c1)C[C@H](Nc1nccc(-c3cccnc3)n1)CC2`?
**A.** Stability [1]: Stable; Stability [2]: Stable

— ChEMBL document CHEMBL3351740, “Identification of a novel aminotetralin class of HDAC6 and HDAC8 selective inhibitors” (J Med Chem, 2014)
